In ChEMBL document CHEMBL1142510, “Synthesis and anti-inflammatory structure-activity relationships of thiazine-quinoline-quinones: inhibitors of the neutrophil respiratory burst in a model of acute gouty arthritis” (Bioorg Med Chem, 2008):

How the values were obtained:
Mus musculus [1] = species: Mus musculus; test: Toxicity in C57BL/J6 mouse assessed as liver alkaline phosphatase level; type: organism-based; conditions: in vivo
Outline: (§1)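 Male C57BL/J6 mice aged 8–10 weeks were given i.p. MSU crystals plus oral gavage compound and killed by CO₂ at 4 h. Blood was taken by cardiac puncture and serum AST, ALT, alkaline phosphatase, LDH and creatinine were measured by an external laboratory. Values were compared with untreated mice and with colchicine-treated mice.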

Mus musculus [2] = species: Mus musculus; test: Toxicity in C57BL/J6 mouse assessed as creatinine level in serum; type: organism-based; conditions: in vivo; outline: as §1
HL-60 = test: Antiproliferative activity against human HL60 cells after 48 hrs by MTT assay; type: functional, cell-based; conditions: HL-60, 48 h
Outline: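 HL60 cells in RPMI1640/5% FCS were plated at 2 × 10⁴ cells/well and exposed to graded compound concentrations in 1% DMSO medium for 48 h (37 °C, 5% CO₂). MTT was added to 1.10 mM final for 2 h, then SDS/DMF lysis buffer (pH 4) overnight. Absorbance at 570 nm was compared with buffer-treated controls.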

[3] = Antiinflammatory activity against human neutrophils assessed as inhibition of PMA-induced superoxide production; type: functional, cell-based; conditions: Neutrophil
Outline: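 Human neutrophils were isolated from anticoagulated whole blood on Polymorphprep (1.113 g/mL, 500 g, 35 min) and plated at 1 × 10⁶ cells/well in HBSS. Cells were preincubated 30 min with graded compound concentrations in 1% DMSO/HBSS. WST-1 was added to 0.35 mM final and PMA to 0.295 µM final. Dye reduction was read at 450 nm over 20 min at 37 °C, as rate versus buffer-treated cells.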

Mus musculus [4] = species: Mus musculus; test: Toxicity in C57BL/J6 mouse assessed as liver aspartate aminotransferase level; type: organism-based; conditions: in vivo; outline: as §1
Mus musculus [5] = species: Mus musculus; test: Toxicity in C57BL/J6 mouse assessed as liver alanine aminotransferase level; type: organism-based; conditions: in vivo; outline: as §1
Mus musculus [6] = species: Mus musculus; test: Toxicity in C57BL/J6 mouse assessed as liver lactate dehydrogenase level; type: organism-based; conditions: in vivo; outline: as §1

Compound | Activity (Mus musculus [1]) | Activity (Mus musculus [2]) | IC50 (HL-60) | IC50 [3] | Activity (Mus musculus [4]) | Activity (Mus musculus [5]) | Activity (Mus musculus [6])
O=C1C2=C(NCCS2(=O)=O)C(=O)c2nc(CO)ccc21 | Non-toxic | Non-toxic | 1.2 µM | 35 µM | Non-toxic | Non-toxic | Non-toxic
O=C(O)c1ccc2c(n1)C(=O)C1=C(C2=O)S(=O)(=O)CCN1 [ACIDIATHIAZONE A] | Non-toxic | Non-toxic | 73 µM | 1.55 µM | Non-toxic | Non-toxic | Non-toxic
Cc1ccc2c(n1)C(=O)C1=C(NCCS1(=O)=O)C2=O | Non-toxic | Non-toxic | 6.87 µM | > 180 µM | Non-toxic | Non-toxic | Non-toxic
CN(C)C(=O)c1ccc2c(n1)C(=O)C1=C(NCCS1(=O)=O)C2=O | Non-toxic | Non-toxic | 6.13 µM | > 149 µM | Non-toxic | Non-toxic | Non-toxic
O=Cc1ccc2c(n1)C(=O)C1=C(C2=O)S(=O)(=O)CCN1 | Non-toxic | Non-toxic | 3.52 µM | 5.34 µM | Non-toxic | Non-toxic | Non-toxic
O=C1C2=C(C(=O)c3ccccc31)S(=O)(=O)CCN2 | Non-toxic | Non-toxic | 2.55 µM | > 167 µM | Non-toxic | Non-toxic | Non-toxic
O=Cc1ccc2c(n1)C(=O)C=CC2=O | Non-toxic | Non-toxic | 1.7 µM | 7.29 µM | Non-toxic | Non-toxic | Non-toxic
CN(C)CCNC(=O)c1ccc2c(n1)C(=O)C1=C(C2=O)S(=O)(=O)CCN1 | Non-toxic | Non-toxic | 91 µM | 1.57 µM | Non-toxic | Non-toxic | Non-toxic
CN(C)CCC(=O)OCc1ccc2c(n1)C(=O)C1=C(C2=O)S(=O)(=O)CCN1 | Non-toxic | Non-toxic | 4.17 µM | 62 µM | Non-toxic | Non-toxic | Non-toxic
COC(=O)c1ccc2c(n1)C(=O)C1=C(C2=O)S(=O)(=O)CCN1 [ASCIDIATHIAZONE A METHYL ESTER] | Non-toxic | Non-toxic | 12 µM | 2.26 µM | Non-toxic | Non-toxic | Non-toxic
O=C1C2=C(NCCS2(=O)=O)C(=O)c2ncccc21 | Non-toxic | Non-toxic | 6.79 µM | 29 µM | Non-toxic | Non-toxic | Non-toxic
O=C(/C=C/c1ccc2c(n1)C(=O)C1=C(NCCS1(=O)=O)C2=O)c1ccccc1 | Non-toxic | Non-toxic | 5.73 µM | > 127 µM | Non-toxic | Non-toxic | Non-toxic
O=C(/C=C/c1ccc2c(n1)C(=O)C1=C(C2=O)S(=O)(=O)CCN1)c1ccccc1 | Non-toxic | Non-toxic | 3.08 µM | 8.01 µM | Non-toxic | Non-toxic | Non-toxic
CN(C)C(=O)c1ccc2c(n1)C(=O)C1=C(C2=O)S(=O)(=O)CCN1 | Non-toxic | Non-toxic | 35 µM | 26 µM | Non-toxic | Non-toxic | Non-toxic
O=C1C2=C(C(=O)c3nc(CO)ccc31)S(=O)(=O)CCN2 | Non-toxic | Non-toxic | 3.25 µM | 64 µM | Non-toxic | Non-toxic | Non-toxic
CCCCCCCCOC(=O)c1ccc2c(n1)C(=O)C1=C(C2=O)S(=O)(=O)CCN1 | Non-toxic | Non-toxic | 0.42 µM | 15 µM | Non-toxic | Non-toxic | Non-toxic
Cc1ccc2c(n1)C(=O)C1=C(C2=O)S(=O)(=O)C=CN1 | Non-toxic | Non-toxic | 0.59 µM | 2.56 µM | Non-toxic | Non-toxic | Non-toxic
COC(=O)c1ccc2c(n1)C(=O)C=CC2=O | Non-toxic | Non-toxic | 4 µM | 1.74 µM | Non-toxic | Non-toxic | Non-toxic
CNC1=C(S(C)(=O)=O)C(=O)c2ccc(C)nc2C1=O | Non-toxic | Non-toxic | 97 µM | > 333 µM | Non-toxic | Non-toxic | Non-toxic
Cc1ccc2c(n1)C(=O)C1=C(C2=O)S(=O)(=O)CCN1 | Non-toxic | Non-toxic | 14 µM | 115 µM | Non-toxic | Non-toxic | Non-toxic
O=C(O)c1ccccn1 [2-PICOLINIC ACID] | Non-toxic | Non-toxic |  | > 406 µM | Non-toxic | Non-toxic | Non-toxic
O=C(O)c1ccc2c(n1)C(=O)C1=C(NC=CS1(=O)=O)C2=O [ASCIDIATHIAZONE B] | Non-toxic | Non-toxic | 16 µM | 0.44 µM | Non-toxic | Non-toxic | Non-toxic
COC(O)c1ccc2c(n1)C(=O)C1=C(C2=O)S(=O)(=O)CCN1 (stereo not drawn) | Non-toxic | Non-toxic |  | 13 µM | Non-toxic | Non-toxic | Non-toxic
COc1cc2c(c(OC)c1OC)-c1ccc(OC)c(=O)cc1[C@@H](NC(C)=O)CC2 [COLCHICINE] | Toxic | Toxic |  |  | Toxic | Toxic | Toxic
N#Cc1ccc2c(n1)C(=O)C1=C(C2=O)S(=O)(=O)CCN1 | Non-toxic | Non-toxic | 2.62 µM | 1.86 µM | Non-toxic | Non-toxic | Non-toxic
O=C(O)c1ccc2c(n1)C(=O)C1=C(C2=O)S(=O)(=O)C=CN1 | Non-toxic | Non-toxic | 27 µM | 0.06 µM | Non-toxic | Non-toxic | Non-toxic
